Laboratory results reported in ChEMBL document CHEMBL1157173, “Isocoumarin-based inhibitors of pancreatic cholesterol esterase” (Bioorg Med Chem, 2008).

assay: Binding affinity to pig pancreatic cholesterol esterase; parameters: species or system Sus scrofa
Outline: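 Porcine enzyme assayed in 0.1 M Hepes, pH 7, with 6 mM taurocholate and 1 mM p-nitrophenylbutyrate substrate; hydrolysis followed at 405 nm. Inhibition constants derived from double reciprocal and Dixon plots, and for high-affinity inhibitors from Straus-Goldstein plots.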

Compound	Ki
COc1oc(=O)c2cc(N)ccc2c1Cl	17 µM
Nc1ccc2c(Cl)c(OCCBr)oc(=O)c2c1	26 µM
CCCCOc1oc(=O)c2ccccc2c1Cl	6.5 µM
O=c1oc(OCCBr)cc2ccc([N+](=O)[O-])cc12	50 µM
Nc1ccc2cc(OCCBr)oc(=O)c2c1	> 100 µM
CCCOc1oc(=O)c2ccccc2c1Cl	3.6 µM
O=C(c1c(OCC2CCCCC2)oc(=O)c2ccccc12)C(F)(F)F	> 100 µM
O=c1oc(OCCCBr)c(Cl)c2ccc([N+](=O)[O-])cc12	1.6 µM
COc1oc(=O)c2cc([N+](=O)[O-])ccc2c1Cl	19 µM
O=c1oc(OCCCBr)cc2ccc([N+](=O)[O-])cc12	33 µM
O=c1oc(OCCBr)c(Cl)c2ccc([N+](=O)[O-])cc12	0.26 µM
O=c1oc(OC2CCC(C3CCCCC3)CC2)c(Cl)c2ccccc12 (stereo not given)	0.19 µM
O=c1oc(OCCC2CCCCC2)cc2ccc([N+](=O)[O-])cc12	> 100 µM
COc1oc(=O)c2cc(NC(=O)C3CCCCC3)ccc2c1Cl	> 25 µM
CCCOc1oc(=O)c2ccccc2c1C(=O)C(F)(F)F	> 25 µM
O=c1oc(OCC2CCCCC2)c(Cl)c2ccc([N+](=O)[O-])cc12	5.7 µM
O=c1oc(OCC2CCCCC2)cc2ccc([N+](=O)[O-])cc12	54 µM
COc1oc(=O)c2cc(NC(=O)c3ccccc3)ccc2c1Cl	> 250 µM

The next lines start with the values.

Ki	Compound
0.95 µM	O=c1oc(OC2CCCC2)c(Cl)c2ccccc12
0.019 µM	O=c1oc(OCCCC2CCCC2)c(Cl)c2ccccc12
73 µM	O=C(c1c(OCCC2CCCCC2)oc(=O)c2ccccc12)C(F)(F)F
1.8 µM	O=c1oc(OCC2CCCCC2)c(Cl)c2ccccc12
1.2 µM	O=c1oc(OCCC2CCCCC2)c(Cl)c2ccccc12
0.36 µM	O=c1oc(OCC2CCCC2)c(Cl)c2ccccc12
0.26 µM	O=c1oc(OCCC2CCCC2)c(Cl)c2ccccc12
0.18 µM	O=c1oc(OCCCC2CCCCC2)c(Cl)c2ccccc12
62 µM	O=c1oc(OCCCCCC2CCCCC2)c(Cl)c2ccccc12
0.7 µM	O=c1oc(OCCC2CCCCC2)c(Cl)c2ccc([N+](=O)[O-])cc12
0.011 µM	O=c1oc(OCCCCC2CCCCC2)c(Cl)c2ccccc12
1.2 µM	O=c1oc(OC2CCCCC2)c(Cl)c2ccccc12
